For 36 sequences, Tm and folding enthalpy results are on record in the array DNA melting data of Ke et al. (doi:10.1101/2024.01.08.574731).

Data set [1] is described as follows: melting temperature; fluorescence melt of hairpins on a sequencing array, two-state fit, raised by 9.35 °C to match UV melts. The settings on record: sodium 0.088 M. The essentials: (§1)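 With Cy3 and quencher oligos annealed, library hairpins on a sequenced MiSeq flow cell were imaged for Cy3 fluorescence in 50 mM Na-HEPES pH 8.0, 25 mM NaCl, in 2.5 °C steps up to 60 °C. Melting temperature and folding enthalpy were derived from bootstrapped two-state fits of signals normalised to pre-quench Cy3 and to control constructs. Four replicates were combined by inverse variance, with fitted temperatures raised by 9.35 °C to match UV melts.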

A short description of data set [2]: folding enthalpy; higher = less favourable; fluorescence melt of hairpins on a sequencing array, two-state fit. Conditions: sodium 0.088 M. In a few lines:
as §1

With GTTGGTGGAAACATCAGC (.((.((....)).)).), the Tm in data set [1] amounted to 31.4 °C. Besides, in data set [2], the folding enthalpy is -18.8 kcal/mol.
The like results for GAGTAAGGAAACTCACTC ((((.((....)).)))) were, in that order, 24.8 °C and -14.8 kcal/mol.
The like results for GTGGCTTCGAAAGAACAC (((..(((....)))))) were, in that order, 29.7 °C and -8.99 kcal/mol.
The corresponding values for GTACAGCCGAAAGGCTAC (((..(((....)))))) are 27.2 °C and -7.38 kcal/mol.
In the case of GCATTGCGAAAGCTACGC ((.(.((....)).).)), the Tm in data set [1] worked out at 39.1 °C. Moreover, the folding enthalpy in data set [2] is -14 kcal/mol.
The like results for GCTCAGGGAAACTTGAGC (((((.(....).))))) were, in that order, 48.7 °C and -33.3 kcal/mol.
Regarding GAAGGCACGAAAGTGTTC (((..(((....)))))), the Tm in data set [1] turned out to be 24.6 °C. The folding enthalpy in data set [2] was -9.46 kcal/mol.
Regarding GCCCGCGAAAGCGTTGGC ((((((....)))..))), the Tm in data set [1] was found to be 56.2 °C. For the same sequence, the folding enthalpy in data set [2] is -23.2 kcal/mol.
Regarding GCGATATCGAAAGATCGC (((..(((....)))))), the Tm in data set [1] worked out at 50.1 °C. Moreover, the folding enthalpy in data set [2] is -30.7 kcal/mol.
The like results for GTCGGCCCGAAAGGGGAC (((..(((....)))))) were, in that order, 43.3 °C and -12.6 kcal/mol.
The corresponding values for GTATCCGAAAGGAGCTAC ((((((....)))..))) are 31.8 °C and -12.6 kcal/mol.
The corresponding values for CTTACGAAAGTAAG (((((....))))) are 49.2 °C and -19.3 kcal/mol.
On to GACTTCCGAAAGGACGTC (((.(((....))).))), for which, in data set [1], the Tm worked out at 48.9 °C. For the same sequence, the folding enthalpy in data set [2] is -32.3 kcal/mol.
The corresponding values for GACGACGAAAGTCCCGTC ((((((....)))..))) are 34.3 °C and -16.6 kcal/mol.
The corresponding values for GCCCAGGGAAACCCAGGC (((..((....))..))) are 44.4 °C and -25.6 kcal/mol.
The corresponding values for GCCAGTGGAAACACCGGC (((.(((....))).))) are 49.6 °C and -37.1 kcal/mol.
Consider GGTACTCGAAAGAGAACC (((.(((....))).))), for which the Tm in data set [1] was found to be 49.8 °C. The folding enthalpy in data set [2] was -30 kcal/mol.
The corresponding values for ACTTCGAAAGAAGT (((((....))))) are 50.8 °C and -20.8 kcal/mol.
The corresponding values for GATCTAGGTCTAGATC ((((((....)))))) are 46.2 °C and -37.1 kcal/mol.
As for GTTGACCCGAAAGGGAAC (((..(((....)))))), in data set [1], the Tm was 37.8 °C. Further, in data set [2], the folding enthalpy is -14.3 kcal/mol.
On to GTGTACGAAAGTAGCCAC ((((((....)))..))), for which, in data set [1], the Tm was 31.9 °C. Further, the folding enthalpy in data set [2] is -14.2 kcal/mol.
The corresponding values for GTAGACGAAAGTCCTTAC ((((((....)))..))) are 30.7 °C and -12.1 kcal/mol.
The like results for GAGGGAGGAAACTCCCCC (.(((((....))))).) were, in that order, 41.9 °C and -10.5 kcal/mol.
The corresponding values for GATCGTGAGCACGATC ((((((....)))))) are 55.9 °C and -37.1 kcal/mol.
On to GATCGACAGTTCGATC ((((((....)))))), for which the Tm in data set [1] was 49.2 °C. For the same sequence, the folding enthalpy in data set [2] is -44.4 kcal/mol.
Turning to GCCCCGCGAAAGCTGCGC ((.(.((....)).).)), the Tm in data set [1] was 36.6 °C. The folding enthalpy in data set [2] was -13.6 kcal/mol.
The like results for GCCAGCGAAAGCTATGGC ((((((....)))..))) were, in that order, 55.3 °C and -21.4 kcal/mol.
For the sequence GGCCGAGGAAACCCGGCC (((((.(....).))))), in data set [1], the Tm came to 65.5 °C. Also, in data set [2], the folding enthalpy is -36.9 kcal/mol.
The corresponding values for GATCCAGTATTGGATC ((((((....)))))) are 57.4 °C and -41.8 kcal/mol.
Take GCAGATGGAAACACCTGC ((((.((....)).)))): the Tm in data set [1] was 44.2 °C. The folding enthalpy in data set [2] was -28.9 kcal/mol.
The like results for GTGGTCCGAAAGGATCAC (((.(((....))).))) were, in that order, 60.4 °C and -41.1 kcal/mol.
The corresponding values for GTATGACCGAAAGGTTAC (((..(((....)))))) are 30.5 °C and -10.3 kcal/mol.
For the sequence GCGGTCGCGAAAGCGCGC (((..(((....)))))), the Tm in data set [1] was 59.7 °C. In addition, the folding enthalpy in data set [2] is -16.1 kcal/mol.
The like results for GTCTTTGGAAACGAAGAC (((((.(....).))))) were, in that order, 45 °C and -30.6 kcal/mol.
The like results for GTTATGCGAAAGCAAAC (((.(((....)))))) were, in that order, 36.5 °C and -14.3 kcal/mol.
Consider GGGGTTGGAAACGACCTC (.(((.(....).))).), for which the Tm in data set [1] amounted to 40.3 °C. Also, the folding enthalpy in data set [2] is -20.7 kcal/mol.
